Test results taken from ChEMBL document CHEMBL1287735, “Synthesis of new acylsulfamoyl benzoxaboroles as potent inhibitors of HCV NS3 protease” (Bioorg Med Chem Lett, 2010).

Legend:
Hepatitis C virus [1] = test: Antiviral activity against HCV genotype 1b transfected in human hepatoma cell assessed as inhibition of viral replication; type: functional, organism-based, Hepacivirus hominis
Rattus norvegicus [2] = test: (§1) Oral bioavailability in Sprague-Dawley rat at 5 mg/kg; type: ADME, organism-based; details: in vivo, BLD = below limit of detection
Method in brief: (§2)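 Dosing was oral at 5 mg/kg and IV at 1 mg/kg (n = 3 each). Bioavailability was calculated from jugular vein drug concentrations after oral administration relative to IV administration. Limit of detection 0.5 ng/mL.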

[3] = Inhibition of HCV genotype 1 a NS3/4A protease by FRET assay; set-up: species or system Hepatitis C virus subtype 1a
Rattus norvegicus [4] = test: (§3) AUC (0 to infinity) in Sprague-Dawley rat at 5 mg/kg, po; type: ADME, organism-based, Plasma; set-up: time infinity, dose 5 mg/kg, route oral; details: in vivo, BLD = below limit of detection
Method in brief: (§4)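 Rats (n = 3 per route) received compound orally at 5 mg/kg or intravenously at 1 mg/kg. Plasma drug levels were measured with a limit of detection of 0.5 ng/mL, and no PK data were generated for samples below it.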

Hepatitis C virus [5] = test: Antiviral activity against HCV genotype 1a transfected in human hepatoma cell assessed as inhibition of viral replication; type: functional, organism-based, Hepacivirus hominis; details: subtype 1a
Rattus norvegicus [6] = test: Metabolic absorption in Sprague-Dawley rat at 5 mg/kg, po; type: ADME, organism-based; set-up: dose 5 mg/kg, route oral; details: in vivo
Method in brief: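 Rats (n = 3 per route) were dosed orally at 5 mg/kg and intravenously at 1 mg/kg. Value calculated from portal vein drug concentrations after oral dosing relative to those after IV dosing. Limit of detection 0.5 ng/mL.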

[7] = Clearance in Sprague-Dawley rat at 1 mg/kg, iv; type: ADME, organism-based; set-up: dose 1 mg/kg, route intravenous; details: in vivo; method in brief: as §4
[8] = as §1; type: ADME, organism-based; details: Sprague-Dawley, in vivo; method in brief: as §2
[9] = as §3; type: ADME, organism-based, Plasma; set-up: time infinity, dose 5 mg/kg, route oral; details: Sprague-Dawley, plasma; method in brief: as §4

| Compound | EC50 (Hepatitis C virus [1]) | F (Rattus norvegicus [2]) | IC50 [3] | AUC (Rattus norvegicus [4]) | EC50 (Hepatitis C virus [5]) | Activity (Rattus norvegicus [6]; BLD = below limit of detection) | clearance [7] | bioavailability [8] | AUC(0-inf) [9] | Activity (Rattus norvegicus [6]) |
| --- | --- | --- | --- | --- | --- | --- | --- | --- | --- | --- |
| O=C(N[C@H]1CCCCC/C=C\[C@@H]2C[C@@]2(C(=O)NS(=O)(=O)c2ccc3c(c2)B(O)OC3)NC(=O)[C@@H]2C[C@@H](OC(=O)N3Cc4cccc(F)c4C3)CN2C1=O)OC1CCCC1 | 8 nM | BLD | 0.8 nM | BLD | 66 nM | BLD | 111 mL/min/kg |  |  |  |
| O=C(N[C@H]1CCCCC/C=C\[C@@H]2C[C@@]2(C(=O)NS(=O)(=O)c2ccc3c(c2)COB3O)NC(=O)[C@@H]2C[C@@H](OC(=O)N3Cc4cccc(F)c4C3)CN2C1=O)OC1CCCC1 | 12 nM |  | 0.8 nM |  | 70 nM |  |  |  |  |  |
| C=C[C@@H]1C[C@]1(NC(=O)[C@@H]1C[C@@H]2CN1C(=O)[C@H](C(C)(C)C)NC(=O)OCC(C)(C)CCCCc1cccc3c1CN(C3)C(=O)O2)C(=O)NS(=O)(=O)c1ccc2c(c1)B(O)OC2 | 20 nM |  | 0.4 nM |  | 78 nM |  |  |  |  |  |
| C=C[C@@H]1C[C@]1(NC(=O)[C@@H]1C[C@@H]2CN1C(=O)[C@H](C(C)(C)C)NC(=O)OCC(C)(C)CCCCc1cccc3c1CN(C3)C(=O)O2)C(=O)NS(=O)(=O)c1ccc2c(c1)COB2O | 15 nM |  | 0.6 nM |  | 66 nM |  |  |  |  |  |
| C=C[C@@H]1C[C@]1(NC(=O)[C@@H]1C[C@@H]2CN1C(=O)[C@H](C(C)(C)C)NC(=O)OCC(C)(C)CCCCc1cccc3c1CN(C3)C(=O)O2)C(=O)NS(=O)(=O)c1cccc2c1COB2O | 12 nM |  | 0.3 nM |  | 52 nM |  | 82 mL/min/kg | 1.2% | 14 ng·h/mL | 1.6% |
| CC(C)(C)OC(=O)N[C@H]1CCCCC/C=C\[C@@H]2C[C@@]2(C(=O)NS(=O)(=O)C2CC2)NC(=O)[C@@H]2C[C@@H](OC(=O)N3Cc4cccc(F)c4C3)CN2C1=O [DANOPREVIR] | 1.1 nM |  | 0.4 nM |  | 1 nM |  | 10.7 mL/min/kg | 20% | 1750 ng·h/mL | 17.4% |
